Measured values published in the RNAGym collection of RNA variant scans (doi:10.1002/anie.201605470).

B1: Osa-1-4 twister ribozyme (parent)
chain: CCGCCUAACACUGCCAAUGCCGGUCCCAAGCCCGGAUAAAAGUGGAGGGGGCGG

Variants of: B1
Assay: self-cleavage, relative activity (ratio to wild type); higher = more cleavage; co-transcriptional
Summary of the method: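 The 48 positions downstream of the cleavage site in a DNA template for a 54-nucleotide Oryza sativa twister ribozyme carried 97 % wild-type base and 1 % of each other base. After in vitro transcription (2 h, 37 °C) with co-transcriptional self-cleavage, the RNA was reverse-transcribed with a template-switching oligonucleotide, PCR-amplified and deep-sequenced. Relative activity is the fraction cleaved, judged by reads with or without upstream sequence and normalised to wild type.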

Variant	self-cleavage
CCGCCUAACACUGCCAAUGCCGGUACCAAGCCCGGAUAAAAGUGGGGGGGGCGG [A46G C25A]	0.02
CCGCCUAACACUGCCAAUGCCGGUUCCAAGCCCGGAUAAAAGUGGGGGGGGCGG [A46G C25U]	0.05
CCGCCUAACACUGCCAAUGCCGGUGCCAAGCCCGGAUAAAAGUGGGGGGGGCGG [A46G C25G]	0.02
CCGCCUAACACUGCCAAUGCCGGUCCCAAGCCGGGAUAAAAGUGGGGGGGGCGG [A46G C33G]	0.03
CCGCCUAACACUGCCAAUGCCGGUCCCAAGCCAGGAUAAAAGUGGGGGGGGCGG [A46G C33A]	0.04
CCGCCUAACACUGCCAAUGCCGGUCCCAAGCCUGGAUAAAAGUGGGGGGGGCGG [A46G C33U]	0.06
CCGCCUAACACUGCCAAUGCCGGUCCCAAGCCCGGAUAAAAGUGGGGGGGGCGC [A46G G54C]	0.06
CCGCCUAACACUGCCAAUGCCGGUCCCAAGCCCGGAUAAAAGUGGGGGGGGCGA [A46G G54A]	0.07
CCGCCUAACACUGCCAAUGCCGGUCCCAAGCCCGGAUAAAAGUGGGGGGGGCGU [A46G G54U]	0.11
CCGCCUAACACUGCCAAUGCCGGUCCCAAGCCCGGAUAAAAGUGGGGGUGGCGG [A46G G49U]	0.03
CCGCCUAACACUGCCAAUGCCGGUCCCAAGCCCGGAUAAAAGUGGGGGCGGCGG [A46G G49C]	0.03
CCGCCUAACACUGCCAAUGCCGGUCCCAAGCCCGGAUAAAAGUGGGGGAGGCGG [A46G G49A]	0.03
CCGCCUAACACUGCCAAUGCCGGUCCCAAGCUCGGAUAAAAGUGGGGGGGGCGG [A46G C32U]	0.04
CCGCCUAACACUGCCAAUGCCGGUCCCAAGCACGGAUAAAAGUGGGGGGGGCGG [A46G C32A]	0.03
CCGCCUAACACUGCCAAUGCCGGUCCCAAGCGCGGAUAAAAGUGGGGGGGGCGG [A46G C32G]	0.07
CCGCCUAACACUGCCAAUGCCGGUCCCAAGCCCGGAUAAAAGUGGGGAGGGCGG [A46G G48A]	0.02
CCGCCUAACACUGCCAAUGCCGGUCCCAAGCCCGGAUAAAAGUGGGGCGGGCGG [A46G G48C]	0.03
CCGCCUAACACUGCCAAUGCCGGUCCCAAGCCCGGAUAAAAGUGGGGUGGGCGG [A46G G48U]	0.02
CCGCCUAACACUGCCAAUGCCGGUCCCAAGACCGGAUAAAAGUGGGGGGGGCGG [A46G C31A]	0.01
CCGCCUAACACUGCCAAUGCCGGUCCCAAGGCCGGAUAAAAGUGGGGGGGGCGG [A46G C31G]	0.03
CCGCCUAACACUGCCAAUGCCGGUCCCAAGUCCGGAUAAAAGUGGGGGGGGCGG [A46G C31U]	0.05
CCGCCUAACACUGCCAAUGCCGGUCCCAAGCCCGAAUAAAAGUGGGGGGGGCGG [A46G G35A]	0.07
CCGCCUAACACUGCCAAUGCCGGUCCCAAGCCCGUAUAAAAGUGGGGGGGGCGG [A46G G35U]	0.08
CCGCCUAACACUGCCAAUGCCGGUCCCAAGCCCGCAUAAAAGUGGGGGGGGCGG [A46G G35C]	0.05
CCGCCUAACACUGCCAAUGCCGGUCCCAAGCCCGGAUAAAAGUGGGGGGGGCCG [A46G G53C]	0.03

Variant	self-cleavage
CCGCCUAACACUGCCAAUGCCGGUCCCAAGCCCGGAUAAAAGUGGGGGGGGCUG [A46G G53U]	0.07
CCGCCUAACACUGCCAAUGCCGGUCCCAAGCCCGGAUAAAAGUGGGGGGGGCAG [A46G G53A]	0.07
CCGCCUAAUACUGCCAAUGCCGGUCCCAAGCCCGGAUAAAAGUGGGGGGGGCGG [A46G C9U]	0.03
CCGCCUAACACUGCCAAUGCCGGUCCCAAGCCCUGAUAAAAGUGGGGGGGGCGG [A46G G34U]	0.05
CCGCCUAACACUGCCAAUGCCGGUCCCAAGCCCAGAUAAAAGUGGGGGGGGCGG [A46G G34A]	0.06
CCGCCUAACACUGCCAAUGCCGGUCCCAAGCCCCGAUAAAAGUGGGGGGGGCGG [A46G G34C]	0.05
CCGCCUAACACUGCCAAUGCCAGUCCCAAGCCCGGAUAAAAGUGGGGGGGGCGG [A46G G22A]	0.08
CCGCCUAACACUGCCAAUGCCCGUCCCAAGCCCGGAUAAAAGUGGGGGGGGCGG [A46G G22C]	0.02
CCGCCUAACACUGCCAAUGCCUGUCCCAAGCCCGGAUAAAAGUGGGGGGGGCGG [A46G G22U]	0.06
CCGCCUAACACUGCCAAUGCCGGUCCAAAGCCCGGAUAAAAGUGGGGGGGGCGG [A46G C27A]	0.05
CCGCCUAACACUGCCAAUGCCGGUCCGAAGCCCGGAUAAAAGUGGGGGGGGCGG [A46G C27G]	0.04
CCGCCUAACACUGCCAAUGCCGGUCCUAAGCCCGGAUAAAAGUGGGGGGGGCGG [A46G C27U]	0.04
CCGCCUAACACUGCCAAUACCGGUCCCAAGCCCGGAUAAAAGUGGGGGGGGCGG [A46G G19A]	0.05
CCGCCUAACACUGCCAAUUCCGGUCCCAAGCCCGGAUAAAAGUGGGGGGGGCGG [A46G G19U]	0.04
CCGCCUAACACUGCCAAUCCCGGUCCCAAGCCCGGAUAAAAGUGGGGGGGGCGG [A46G G19C]	0.02
CCGCCUAACACUGCCAAUGCCGGUCCCAAGCCCGGAUAAAAGUUGGGGGGGCGG [A46G G44U]	0.07
CCGCCUAACACUGCCAAUGCCGGUCCCAAGCCCGGAUAAAAGUAGGGGGGGCGG [A46G G44A]	0.05
CCGCCUAACACUGCCAAUGCCGGUCCCAAGCCCGGAUAAAAGUCGGGGGGGCGG [A46G G44C]	0.05
CCGCCUAACACUGCCAAUGCCGGUCCCAAGCCCGGAUAAAAGUGCGGGGGGCGG [A46G G45C]	0.03
CCGCCUAACACUGCCAAUGCCGGUCCCAAGCCCGGAUAAAAGUGUGGGGGGCGG [A46G G45U]	0.03
CCGCCUAACACUGCCAAUGCCGGUCCCAAGCCCGGAUAAAAGUGAGGGGGGCGG [A46G G45A]	0.06
CCGCCUAACACUGCCAAUGCCGGUCCCAAGCCCGGAUAAAAGUGGGGGGGACGG [A46G G51A]	0.05
CCGCCUAACACUGCCAAUGCCGGUCCCAAGCCCGGAUAAAAGUGGGGGGGUCGG [A46G G51U]	0.05
CCGCCUAACACUGCCAAUGCCGGUCCCAAGCCCGGAUAAAAGUGGGGGGGCCGG [A46G G51C]	0.04
CCGCCUAACACUGCUAAUGCCGGUCCCAAGCCCGGAUAAAAGUGGGGGGGGCGG [A46G C15U]	0.04

Variant	self-cleavage
CCGCCUAACACUGCGAAUGCCGGUCCCAAGCCCGGAUAAAAGUGGGGGGGGCGG [A46G C15G]	0.04
CCGCCUAACACUGCAAAUGCCGGUCCCAAGCCCGGAUAAAAGUGGGGGGGGCGG [A46G C15A]	0.06
CCGCCUAACACUGCCAAAGCCGGUCCCAAGCCCGGAUAAAAGUGGGGGGGGCGG [A46G U18A]	0.06
CCGCCUAACACUGCCAAGGCCGGUCCCAAGCCCGGAUAAAAGUGGGGGGGGCGG [A46G U18G]	0.13
CCGCCUAACACUGCCAACGCCGGUCCCAAGCCCGGAUAAAAGUGGGGGGGGCGG [A46G U18C]	0.07
CCGCCUAACAAUGCCAAUGCCGGUCCCAAGCCCGGAUAAAAGUGGGGGGGGCGG [A46G C11A]	0.06
CCGCCUAACAUUGCCAAUGCCGGUCCCAAGCCCGGAUAAAAGUGGGGGGGGCGG [A46G C11U]	0.06
CCGCCUAACAGUGCCAAUGCCGGUCCCAAGCCCGGAUAAAAGUGGGGGGGGCGG [A46G C11G]	0.04
CCGCCUAACACUGCCAAUGCCGGCCCCAAGCCCGGAUAAAAGUGGGGGGGGCGG [A46G U24C]	0.04
CCGCCUAACACUGCCAAUGCCGGACCCAAGCCCGGAUAAAAGUGGGGGGGGCGG [A46G U24A]	0.04
CCGCCUAACACUGCCAAUGCCGGGCCCAAGCCCGGAUAAAAGUGGGGGGGGCGG [A46G U24G]	0.02
CCGCCUAACACUGCCAAUGCCGGUCGCAAGCCCGGAUAAAAGUGGGGGGGGCGG [A46G C26G]	0.02
CCGCCUAACACUGCCAAUGCCGGUCUCAAGCCCGGAUAAAAGUGGGGGGGGCGG [A46G C26U]	0.04
CCGCCUAACACUGCCAAUGCCGGUCACAAGCCCGGAUAAAAGUGGGGGGGGCGG [A46G C26A]	0.03
CCGCCUAACACUGCCAAUGCCGGUCCCAAGCCCGGAUAAAAGUGGGCGGGGCGG [A46G G47C]	0.03
CCGCCUAACACUGCCAAUGCCGGUCCCAAGCCCGGAUAAAAGUGGGUGGGGCGG [A46G G47U]	0.06
CCGCCUAACACUGCCAAUGCCGGUCCCAAGCCCGGAUAAAAGUGGGAGGGGCGG [A46G G47A]	0.06
CCGCCUAACACUGCCAAUGCGGGUCCCAAGCCCGGAUAAAAGUGGGGGGGGCGG [A46G C21G]	0.02
CCGCCUAACACUGCCAAUGCAGGUCCCAAGCCCGGAUAAAAGUGGGGGGGGCGG [A46G C21A]	0.07
CCGCCUAACACUGCCAAUGCUGGUCCCAAGCCCGGAUAAAAGUGGGGGGGGCGG [A46G C21U]	0.09
CCGCCUAACACUGCCAAUGACGGUCCCAAGCCCGGAUAAAAGUGGGGGGGGCGG [A46G C20A]	0.09
CCGCCUAACACUGCCAAUGGCGGUCCCAAGCCCGGAUAAAAGUGGGGGGGGCGG [A46G C20G]	0.04
CCGCCUAACACUGCCAAUGUCGGUCCCAAGCCCGGAUAAAAGUGGGGGGGGCGG [A46G C20U]	0.07
CCGCCUAACACUGCCAAUGCCGGUCCCAAGCCCGGAUAAAAGUGGGGGGUGCGG [A46G G50U]	0.06
CCGCCUAACACUGCCAAUGCCGGUCCCAAGCCCGGAUAAAAGUGGGGGGAGCGG [A46G G50A]	0.08

Variant	self-cleavage
CCGCCUAACACUGCCAAUGCCGGUCCCAAGCCCGGAUAAAAGUGGGGGGCGCGG [A46G G50C]	0.06
CCGCCUAACACUGCCAAUGCCGGUCCCAACCCCGGAUAAAAGUGGGGGGGGCGG [A46G G30C]	0.01
CCGCCUAACACUGCCAAUGCCGGUCCCAAACCCGGAUAAAAGUGGGGGGGGCGG [A46G G30A]	0.02
CCGCCUAACACUGCCAAUGCCGGUCCCAAUCCCGGAUAAAAGUGGGGGGGGCGG [A46G G30U]	0.03
CCGCCUAACACUGCCAAUGCCGUUCCCAAGCCCGGAUAAAAGUGGGGGGGGCGG [A46G G23U]	0.03
CCGCCUAACACUGCCAAUGCCGCUCCCAAGCCCGGAUAAAAGUGGGGGGGGCGG [A46G G23C]	0.02
CCGCCUAACACUGCCAAUGCCGAUCCCAAGCCCGGAUAAAAGUGGGGGGGGCGG [A46G G23A]	0.05
CCGCCUAACACCGCCAAUGCCGGUCCCAAGCCCGGAUAAAAGUGGGGGGGGCGG [A46G U12C]	0.05
CCGCCUAACACGGCCAAUGCCGGUCCCAAGCCCGGAUAAAAGUGGGGGGGGCGG [A46G U12G]	0.07
CCGCCUAACACAGCCAAUGCCGGUCCCAAGCCCGGAUAAAAGUGGGGGGGGCGG [A46G U12A]	0.05
CCGCCUAACACUGGCAAUGCCGGUCCCAAGCCCGGAUAAAAGUGGGGGGGGCGG [A46G C14G]	0.04
CCGCCUAACACUGUCAAUGCCGGUCCCAAGCCCGGAUAAAAGUGGGGGGGGCGG [A46G C14U]	0.03
CCGCCUAACACUGACAAUGCCGGUCCCAAGCCCGGAUAAAAGUGGGGGGGGCGG [A46G C14A]	0.03
CCGCCUAACACUGCCAAUGCCGGUCCCAAGCCCGGAUAAAAAUGGGGGGGGCGG [A46G G42A]	0.05
CCGCCUAACACUGCCAAUGCCGGUCCCAAGCCCGGAUAAAAUUGGGGGGGGCGG [A46G G42U]	0.04
CCGCCUAACACUGCCAAUGCCGGUCCCAAGCCCGGAUAAAACUGGGGGGGGCGG [A46G G42C]	0.04
CCGCCUAACACUUCCAAUGCCGGUCCCAAGCCCGGAUAAAAGUGGGGGGGGCGG [A46G G13U]	0.01
CCGCCUAACACUACCAAUGCCGGUCCCAAGCCCGGAUAAAAGUGGGGGGGGCGG [A46G G13A]	0.02
CCGCCUAACACUCCCAAUGCCGGUCCCAAGCCCGGAUAAAAGUGGGGGGGGCGG [A46G G13C]	0.02
CCGCCUAACACUGCCAAUGCCGGUCCCAAGCCCGGAUAAAAGUGGGGGGGGGGG [A46G C52G]	0.24
CCGCCUAACACUGCCAAUGCCGGUCCCAAGCCCGGAUAAAAGUGGGGGGGGAGG [A46G C52A]	0.1
CCGCCUAACACUGCCAAUGCCGGUCCCAAGCCCGGAUAAAAGUGGGGGGGGUGG [A46G C52U]	0.09
